Tests used:
[1] = tested on: Vero; assay: Cytotoxicity against african green monkey Vero cells assessed as incorporation of [3H]hypoxanthine after 48 hrs; type: cell-based; settings: chlorocebus sabaeus
Summary of the method: (§1)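 Vero, MCF7 and THP1 cells were grown under the P. falciparum culture conditions, except that 10% fetal calf serum replaced 5% human serum. Cells were incubated 48 h with serial drug dilutions. Growth was measured by [3H]hypoxanthine incorporation relative to untreated controls. IC50 is the mean ± SEM of ≥3 independent experiments.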

[2] = tested on: THP-1; assay: Cytotoxicity against human THP1 cells assessed as incorporation of [3H]hypoxanthine after 48 hrs; type: cell-based; settings: thp-1, 48 h; summary of the method: as §1
[3] = tested on: MCF7; assay: Cytotoxicity against human MCF7 cells assessed as incorporation of [3H]hypoxanthine after 48 hrs; type: cell-based; settings: mcf7, 48 h; summary of the method: as §1
[4] = tested on: Plasmodium vinckei petteri; assay: Antiplasmodial activity against Plasmodium vinckei petteri infected in CD mouse assessed as suppression of parasitemia at 1 mg/kg/day, ip measured on day 5 post-infection by Giemsa staining; type: functional; settings: 120 h, route intraperitoneal
Summary of the method: (§2)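 Four-day suppressive test in female CD mice (20 ± 2 g) infected with 10^6 P. vinckei petteri-infected erythrocytes on day 0. Groups of five were dosed i.p. (DMSO vehicle) or p.o. (carboxymethylcellulose vehicle) on days 0–3 at 0.5–20 mg/kg/day. Parasitemia was read from Giemsa-stained tail-blood smears (≥5,000 erythrocytes). % inhibition = (control − treated parasitemia)/control × 100.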

[5] = tested on: Plasmodium vinckei petteri; assay: Antiplasmodial activity against Plasmodium vinckei petteri infected in CD mouse assessed as suppression of parasitemia at 5 mg/kg/day, ip measured on day 5 post-infection by Giemsa staining; type: functional; settings: 120 h, route intraperitoneal; summary of the method: as §2
[6] = tested on: Plasmodium vinckei petteri; assay: Antiplasmodial activity against Plasmodium vinckei petteri infected in CD mouse assessed as suppression of parasitemia at 10 mg/kg/day, ip measured on day 5 post-infection by Giemsa staining; type: functional; settings: 120 h, route intraperitoneal
Summary of the method: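 Four-day suppressive test in female CD mice (20 ± 2 g) infected on day 0 with P. vinckei petteri-infected red blood cells in RPMI. Groups of five treated i.p. once daily, days 0–3; DMSO-only mice were the i.p. control. Parasitemia was counted on Giemsa-stained tail-blood smears (at least 5,000 erythrocytes). Inhibition % = (control − treated parasitemia)/control × 100.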

[7] = tested on: Plasmodium vinckei petteri; assay: Antiplasmodial activity against Plasmodium vinckei petteri infected in po dosed CD mouse assessed as mean survival time at 5 mg/kg/day, ip for 4 days measured upto day 21 post-infection; type: functional
Summary of the method: (§3)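 Female CD mice were infected with 10^6 P. vinckei petteri-infected erythrocytes and dosed i.p. or p.o. on days 0–3, five per group. Survival was followed to day 21. Mean survival time is the area under the Kaplan–Meier survivor function. Where mice survived, an extended mean was obtained by exponential extension of the survivor function to zero. Comparisons used the log rank test.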

[8] = tested on: Plasmodium vinckei petteri; assay: Antiplasmodial activity against Plasmodium vinckei petteri infected in po dosed CD mouse assessed as mean survival time at 10 mg/kg/day, ip for 4 days measured upto day 21 post-infection; type: functional; summary of the method: as §3
[9] = tested on: Plasmodium vinckei petteri; assay: Antiplasmodial activity against Plasmodium vinckei petteri infected in po dosed CD mouse assessed as extended mean survival time at 10 mg/kg/day, ip for 4 days; type: functional; summary of the method: as §3
[10] = tested on: Plasmodium falciparum; assay: Antiplasmodial activity against Plasmodium falciparum F32 assessed as suppression of parasitemia after 4 hrs by Giemsa staining; type: functional, organism-based; settings: F32, 4 h
Summary of the method: (§4)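 Asexual blood-stage P. falciparum growth inhibition, run by a modified Desjardins method. Parasites were grown by a modified Trager–Jensen culture and synchronized by magnetic enrichment plus 5% D-sorbitol lysis. F32 is chloroquine-sensitive; FcB1 and W2 are chloroquine-resistant. IC50 is the mean ± SEM of at least three independent experiments.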

[11] = tested on: Plasmodium falciparum; assay: Antiplasmodial activity against Plasmodium falciparum FcB1/Columbia assessed as suppression of parasitemia after 4 hrs by Giemsa staining; type: functional, organism-based; summary of the method: as §4
[12] = tested on: Plasmodium falciparum; assay: Antiplasmodial activity against Plasmodium falciparum W2 assessed as suppression of parasitemia after 4 hrs by Giemsa staining; type: functional, organism-based; settings: W2, 4 h; summary of the method: as §4
[13] = tested on: Plasmodium falciparum; assay: Antiplasmodial activity against Plasmodium falciparum W2 gametocytes assessed as suppression of parasitemia […] by Giemsa staining; type: functional, organism-based
Summary of the method: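 W2 gametocytogenesis was induced on day 0 by a modified Ifediba–Vanderberg method, with N-acetylglucosamine added on day 10. Increasing compound dilutions were added on day 13. On day 15, Giemsa-stained thin smears were counted (≥10,000 erythrocytes each) to estimate gametocytemia against untreated and reference-drug controls. IC50 is the mean ± SEM of ≥3 independent experiments.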

[14] = tested on: Plasmodium berghei; assay: Antiplasmodial activity against Plasmodium berghei infected in ip dosed mouse; type: functional
[15] = tested on: Plasmodium yoelii yoelii; assay: Antiplasmodial activity against Plasmodium yoelii yoelii infected in po dosed rodents; type: functional
[16] = tested on: Plasmodium vinckei petteri; assay: Antiplasmodial activity against Plasmodium vinckei petteri infected in CD mouse assessed as suppression of parasitemia at 1 mg/kg/day, po measured on day 5 post-infection by Giemsa staining; type: functional; settings: 120 h; summary of the method: as §2
[17] = tested on: Plasmodium vinckei petteri; assay: Antiplasmodial activity against Plasmodium vinckei petteri infected in CD mouse assessed as suppression of parasitemia at 20 mg/kg/day, po measured on day 5 post-infection by Giemsa staining; type: functional; settings: 120 h; summary of the method: as §2
[18] = tested on: Plasmodium vinckei petteri; assay: Antiplasmodial activity against Plasmodium vinckei petteri infected in CD mouse assessed as suppression of parasitemia at 10 mg/kg/day, po measured on day 5 post-infection by Giemsa staining; type: functional; settings: 120 h; summary of the method: as §2
[19] = tested on: Plasmodium vinckei petteri; assay: Antiplasmodial activity against Plasmodium vinckei petteri infected in ip dosed CD mouse assessed as suppression of parasitemia measured on day 5 post-infection by Giemsa staining; type: functional; settings: 120 h; summary of the method: as §2
[20] = tested on: Plasmodium vinckei petteri; assay: Antiplasmodial activity against Plasmodium vinckei petteri infected in po dosed CD mouse assessed as suppression of parasitemia measured on day 5 post-infection by Giemsa staining; type: functional; settings: 120 h; summary of the method: as §2
[21] = tested on: Plasmodium vinckei petteri; assay: Antiplasmodial activity against Plasmodium vinckei petteri infected in po dosed CD mouse assessed as mean survival time at 1 mg/kg/day, ip for 4 days measured upto day 21 post-infection; type: functional; summary of the method: as §3
[22] = tested on: Plasmodium vinckei petteri; assay: Antiplasmodial activity against Plasmodium vinckei petteri infected in po dosed CD mouse assessed as mean survival time at 1 mg/kg/day, po for 4 days measured upto day 21 post-infection; type: functional; summary of the method: as §3
[23] = tested on: Plasmodium vinckei petteri; assay: Antiplasmodial activity against Plasmodium vinckei petteri infected in po dosed CD mouse assessed as mean survival time at 10 mg/kg/day, po for 4 days measured upto day 21 post-infection; type: functional; summary of the method: as §3
[24] = tested on: Plasmodium vinckei petteri; assay: Antiplasmodial activity against Plasmodium vinckei petteri infected in po dosed CD mouse assessed as extended mean survival time at 1 mg/kg/day, ip for 4 days; type: functional; summary of the method: as §3
[25] = tested on: Plasmodium vinckei petteri; assay: Antiplasmodial activity against Plasmodium vinckei petteri infected in po dosed CD mouse assessed as extended mean survival time at 5 mg/kg/day, ip for 4 days; type: functional; summary of the method: as §3
[26] = tested on: Plasmodium vinckei petteri; assay: Antiplasmodial activity against Plasmodium vinckei petteri infected in po dosed CD mouse assessed as extended mean survival time at 0.5 mg/kg/day, ip for 4 days; type: functional; summary of the method: as §3
[27] = tested on: Plasmodium vinckei petteri; assay: Antiplasmodial activity against Plasmodium vinckei petteri infected in po dosed CD mouse assessed as extended mean survival time at 1 mg/kg/day, po for 4 days measured upto day 21 post-infection; type: functional; summary of the method: as §3
[28] = tested on: Plasmodium vinckei petteri; assay: Antiplasmodial activity against Plasmodium vinckei petteri infected in po dosed CD mouse assessed as extended mean survival time at 10 mg/kg/day, po for 4 days; type: functional; summary of the method: as §3
[29] = tested on: Plasmodium vinckei petteri; assay: Antiplasmodial activity against Plasmodium vinckei petteri infected in po dosed CD mouse assessed as extended mean survival time at 20 mg/kg/day, po for 4 days; type: functional; summary of the method: as §3
[30] = tested on: Plasmodium vinckei petteri; assay: Antiplasmodial activity against Plasmodium vinckei petteri infected in po dosed CD mouse assessed as mean survival time at 0.5 mg/kg/day, ip for 4 days measured upto day 21 post-infection; type: functional; summary of the method: as §3
[31] = tested on: Plasmodium vinckei petteri; assay: Antiplasmodial activity against Plasmodium vinckei petteri infected in CD mouse assessed as suppression of parasitemia at 0.5 mg/kg/day, ip measured on day 5 post-infection by Giemsa staining; type: functional; settings: 120 h, route intraperitoneal; summary of the method: as §2

Structure (SMILES): CCN(CC)CCCC(C)Nc1ccnc2cc(Cl)ccc12 (stereo not drawn) [CHLOROQUINE]
- Activity [1]: > 0.5 µM
- Activity [2]: > 500 nM
- Activity [3]: > 500 nM
- inhibition in vivo at 1 mg/kg/day [4]: ≤ 0%
- inhibition in vivo at 5 mg/kg/day [5]: 100%
- inhibition in vivo at 10 mg/kg/day [6]: 100%
- MST [7]: 12.8 days
- MST [8]: 19.2 days
- MST [9]: 43.87 days

Structure (SMILES): COc1cc(NC(C)CCCN)c2ncccc2c1 (stereo not drawn) [PRIMAQUINE]
- IC50 [10]: 6.17 µM
- IC50 [11]: 8.9 µM
- IC50 [12]: 7.14 µM
- IC50 [13]: 8.9 µM
- Activity [1]: 340 µM

Structure (SMILES): CC[C@@H](C)C(=O)O[C@H]1C(=O)O[C@@H]2C[C@H]3C(C)=CC(=O)[C@@H](O)[C@]3(C)[C@H]3[C@@H](O)[C@H](O)[C@]4(C)OC[C@]32[C@@H]14 [SIMALIKALACTONE D]
- Activity [1]: 0.058 µM
- Activity [2]: < 2 nM
- Activity [3]: < 20 nM
- ED50 [14]: 0.2 mg/kg/day
- ED50 [15]: 3.7 mg/kg/day

Structure (SMILES): CC[C@H](C)C(=O)O[C@@H]1[C@H]2C(C)=CC(=O)[C@@H](O)[C@]2(C)[C@H]2[C@@H](O)[C@H](O)[C@@]3(C)OC[C@@]24[C@@H]1OC(=O)[C@H](OC(=O)[C@@H](C)CC)[C@@H]34 [SIMALIKALACTONE E]
- IC50 [13]: 1.12 µM
- Activity [1]: 6.574 µM
- Activity [2]: 33 nM
- Activity [3]: 47 nM
- inhibition in vivo at 1 mg/kg/day [4]: 98%
- inhibition in vivo at 5 mg/kg/day [5]: 100%
- inhibition in vivo at 1 mg/kg/day [16]: 55%
- inhibition in vivo at 20 mg/kg/day [17]: 100%
- inhibition in vivo at 10 mg/kg/day [18]: 95%
- ED50 [19]: 0.5 mg/kg/day
- ED50 [20]: 1 mg/kg/day
- MST [21]: 18.6 days
- ED50 ([21]; Plasmodium vinckei): 3 mg/kg/day
- MST [7]: 11.4 days
- MST [22]: 11 days
- MST [23]: 12.4 days
- MST [24]: 93.89 days
- MST [25]: 20.57 days
- MST [26]: 41.07 days
- MST [27]: 13.61 days
- MST [28]: 15.01 days
- MST [29]: 16.41 days
- MST [30]: 16.4 days
- inhibition in vivo at 0.5 mg/kg/day [31]: 59%

Reference: ChEMBL document CHEMBL1649241, “Antimalarial activity of simalikalactone E, a new quassinoid from Quassia amara L. (Simaroubaceae)” (Antimicrob Agents Chemother, 2009)
